Reference: publication PMC11661456 (Science Advances, 2024)
“Also recorded” adds a separate entry of the source.

Columns and labels:
A. baumannii = test: Colistin E-test; format: cell-based
K. pneumoniae = test: Colistin E-test; format: cell-based; settings: ATCC 43816 upon MCR-1 expression
[1] = test system: mcr-1–expressing A. baumannii; test: Bacterial lysis assay, mcr-1-expressing A. baumannii; format: cell-based
In short: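 mcr-1–bearing A. baumannii and its ΔbioC mutant washed three times in biotin-free PBS, then seeded at 2 × 10^8 CFU/ml into 2 ml PBS with or without colistin (8 μg/ml). PBS-only groups served as untreated controls. Positive control arms used a reference inhibitor (4 μg/ml) alone, colistin (8 μg/ml) alone, or both together.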

[2] = test system: mcr-1–harboring K. pneumoniae; test: Bacterial lysis assay, mcr-1-harboring K. pneumoniae; format: cell-based; settings: colistin 8 μg/ml; MCR-1-expressing K. pneumoniae ΔbioC (FYJ6186)
AbBioC = biological target: T1, AbBioC (Acinetobacter baumannii, UniProt A0A1E3M3A7); test: Isothermal titration calorimetry of ligand binding to AbBioC; design: species or system A. baumannii; settings: for binding stoichiometry (N): ITC, single binding site model, mean ± SD (n = 3)
T1 sequence (A0A1E3M3A7 1-249): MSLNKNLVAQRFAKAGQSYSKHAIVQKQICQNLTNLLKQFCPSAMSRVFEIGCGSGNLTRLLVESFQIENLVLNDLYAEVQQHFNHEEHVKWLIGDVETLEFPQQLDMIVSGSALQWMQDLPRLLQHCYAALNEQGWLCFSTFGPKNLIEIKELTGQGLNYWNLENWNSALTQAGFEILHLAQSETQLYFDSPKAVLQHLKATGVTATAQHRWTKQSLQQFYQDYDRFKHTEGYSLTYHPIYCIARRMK
In short: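 His6-SUMO-tagged AbBioC, Ni-NTA purified. ITC at 25°C in 20 mM tris (pH 8.0), 300 mM NaCl. AbBioC (20 μM) in cell, titrated with SAM or test compound (200 μM) in 20 injections: 0.4 μl first, then 2.0 μl every 120 s. Data fitted to single-site model; N and Kd given as mean ± SD of three replicates.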

AbBioC methyltransferase = biological target: T2, AbBioC methyltransferase (Acinetobacter baumannii, UniProt A0A1E3M3A7); format: biochemical, A. baumannii
T2 sequence (A0A1E3M3A7 1-249): T1 sequence (A0A1E3M3A7 1-249)

[3] = test system: bioC-expressing bacterium; test: Effect of free SIN on viability of bioC-expressing bacterium; format: cell-based; settings: free (not nanoparticle-loaded) SIN
BcBioC = settings: in vitro; cited from earlier work

Compound | colistin MIC (E-test) (A. baumannii; AB18PR065 + mcr-4.3, 0.2% glu M9) [µg/mL] | colistin MIC (E-test) (A. baumannii; ATCC 17978 + plasmid-borne mcr-1, LB) [µg/mL] | colistin MIC (E-test) (A. baumannii; ATCC 17978 without mcr-1, LB) [µg/mL] | colistin MIC (E-test) (K. pneumoniae) [µg/mL] | bacterial lysis / viability ([1]; colistin 8 μg/ml alone, FYJ6179 in PBS, 20 hours) | bacterial killing by colistin of the ΔbioC mutant ([1]; colistin 8 μg/ml, mcr-1–expressing A. baumannii ΔbioC (FYJ6181)) | bacterial killing by colistin of the ΔbioC mutant [2] | Kd (AbBioC) [nM] | binding affinity of SIN compared with SAM (fold, Kd) (AbBioC; ITC Kd of SIN versus the physiological ligand SAM) | binding stoichiometry (N) (AbBioC) | Ki (AbBioC methyltransferase) [nM] | effect on the ability of AbBioC to initiate biotin synthesis (AbBioC methyltransferase; DTB/biotin bioassay, in vitro reconstituted system) | ability of free SIN to diminish bacterial viability [3] | inactivation of BcBioC enzyme (BcBioC)
colistin | 8.0 | 4.0 | 0.5 | 32 | neither MAC13772 inhibitor (4 μg/ml) nor colistin (8 μg/ml) lysed bacterial cells | resensitize; also recorded: vulnerability | fails to render the K. pneumoniae ΔbioC mutant insusceptible | – | – | – | – | – | – | –
Nc1ncnc2c1ncn2[C@@H]1O[C@H](C[C@@H](N)CC[C@H](N)C(=O)O)[C@@H](O)[C@H]1O [SIN, sinefungin] | – | – | – | – | – | – | – | 808 ± 135 | around threefold | 1.180 ± 0.008 | ~370 | efficiently interferes; also recorded: effectively kills AbBioC | inability | efficiently inactivate
C[S+](CC[C@H](N)C(=O)[O-])C[C@H]1O[C@@H](n2cnc3c(N)ncnc32)[C@H](O)[C@@H]1O (stereo partly drawn) [SAM, S-adenosyl-L-methionine] | – | – | – | – | – | – | – | 2570 ± 750 | – | 0.95 ± 0.13 | – | – | – | –
